Measured values from ChEMBL document CHEMBL2040777, “N-Aryl-N'-(chroman-4-yl)ureas and thioureas display in vitro anticancer activity and selectivity on apoptosis-resistant glioblastoma cells: screening, synthesis of simplified derivatives, and structure-activity relationship analysis” (Eur J Med Chem, 2012).
Activity calls are given as the source filed them. No cut-off for these calls is given here.

Tests used:
[1] = Growth inhibition of human U373 cells after 72 hrs by MTT assay; type: functional, cell-based, U-373MG ATCC; details: U373 MG
Method in brief: (§1)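 Glioma lines were grown in RPMI with 10% heat-inactivated FCS, 4 mM glutamine, gentamicin and penicillin-streptomycin. Cells were plated for 24 h at 10,000–40,000 cells/mL, then exposed to compound for 72 h. MTT reduction to formazan was read at 570 nm (reference 630 nm). Six replicates were run.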

T98G [2] = assay: Growth inhibition of human T98G cells after 72 hrs by MTT assay; type: functional, cell-based; method in brief: as §1
[3] = Growth inhibition of human Hs683 cells after 72 hrs by MTT assay; type: functional, cell-based; details: Hs 683, 72 h; method in brief: as §1
B16-F10 = assay: Growth inhibition of mouse B16F10 cells after 72 hrs by MTT assay; type: functional, cell-based; details: B16-F10, 72 h
[4] = Selectivity index, ratio of IC50 for mouse astrocytes to IC50 for human U373 cells; parameters: species or system U-373MG ATCC
T98G [5] = assay: Selectivity index, ratio of IC50 for mouse astrocytes to IC50 for human T98G cells
Hs 683 = assay: Selectivity index, ratio of IC50 for mouse astrocytes to IC50 for human Hs683 cells
[6] = Cell cycle arrest in human U373 cells assessed as accumulation at G0/G1 phase at 10 to 30 uM after 24 hrs by propidium iodide staining-based flow cytometric analysis; type: functional; details: U-373MG ATCC
[7] = Cytostatic activity against human U373 cells assessed as global growth ratio by measuring number of cells counted in the last and the first frame of study at 20 uM by quantitative videomicroscopic analysis; type: functional, U-373MG ATCC
Method in brief: (§2)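 U373 cells were cultured in 25 cm² flasks and filmed by computer-assisted phase-contrast time-lapse for 72 h, one image every 4 min. Growth level was the cell count in the last frame divided by the first. Global growth ratio was treated growth level over control growth level. Compounds were tested at 20 µM.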

U-373MG ATCC = assay: Induction of apoptosis in human U373 cells assessed as increase in subG1 cell population at 10 to 30 uM after 24 hrs by flow cytometric analysis; type: functional, cell-based
[8] = Growth inhibition of human U373 cells assessed as global growth ratio after 72 hrs by quantitative videomicroscopic analysis relative to untreated control; type: functional, U-373MG ATCC; details: U373 MG; method in brief: as §2

Row | SMILES | IC50 (B16-F10) | IC50 [1] | IC50 (T98G [2]) | IC50 [3] | Ratio IC50 [4] | Ratio IC50 (T98G [5]) | Ratio IC50 (Hs 683) | Activity [6] | Ratio [7] | Activity (U-373MG ATCC) | IC80 [8]
1 | CC1(C)CC(NC(=S)Nc2cccc([N+](=O)[O-])c2)c2cc(F)ccc2O1 (stereo not drawn) | 6 µM | 6 µM | 9 µM | 6 µM | 2 | 2 | 2 | – | – | – | –
2 | CC1(C)CC(NC(=S)Nc2ccc(C#N)cc2)c2cc(F)ccc2O1 (stereo not drawn) | 5 µM | 11 µM | 19 µM | 14 µM | 3 | 3 | 3 | – | – | – | –
3 | COc1ccc(Cl)cc1C(=O)NCCc1ccc(S(=O)(=O)NC(=O)NC2CCCCC2)cc1 [GLYBURIDE] | – | > 100 µM | – | – | – | – | – | inactive | – | – | –
4 | CC1(C)CC(NC(=S)Nc2ccc(C#N)cc2)c2cc(Br)ccc2O1 (stereo not drawn) | – | 22 µM | 24 µM | 15 µM | 2 | 2 | 2 | – | – | – | –
5 | CC1(C)CC(NC(=S)Nc2ccc([N+](=O)[O-])cc2)c2cc(Br)ccc2O1 (stereo not drawn) | 3 µM | 9 µM | 5 µM | 3 µM | <2 | <2 | <2 | – | – | – | –
6 | CC1(C)CC(NC(=S)Nc2ccc(C#N)cc2)c2cc(Cl)ccc2O1 (stereo not drawn) | 7 µM | 10 µM | 10 µM | 6 µM | 3 | 3 | 3 | – | – | – | –

Now from value to compound, other results behind:

Row | IC50 (B16-F10) | SMILES | IC50 [1] | IC50 (T98G [2]) | IC50 [3] | Ratio IC50 [4] | Ratio IC50 (T98G [5]) | Ratio IC50 (Hs 683) | Activity [6] | Ratio [7] | Activity (U-373MG ATCC) | IC80 [8]
7 | 9 µM | CC1(C)CC(NC(=O)Nc2ccc(Cl)cc2)c2cc(Br)ccc2O1 (stereo not drawn) | 25 µM | 27 µM | 24 µM | 5 | 5 | 5 | – | – | – | –
8 | 17 µM | CC1(C)CC(NC(=S)Nc2ccccc2Cl)c2cc(Br)ccc2O1 (stereo not drawn) | 34 µM | 8 µM | 22 µM | <5 | <5 | <5 | – | – | – | –
9 | 6 µM | CC1(C)CC(NC(=S)Nc2cccc(C#N)c2)c2cc(Cl)ccc2O1 (stereo not drawn) | 7 µM | 10 µM | 6 µM | <5 | <5 | <5 | – | – | – | –
10 | 20 µM | CC1(C)CC(NC(=O)Nc2ccccc2Cl)c2cc(Cl)ccc2O1 (stereo not drawn) | 17 µM | 20 µM | 25 µM | >10 | >10 | >10 | Active | 0.2 | inactive | 20 µM
